The species entered for one series is Homo sapiens. Description: Selectivity ratio of IC50 for recombinant GST-tagged inactive state of human CDK16 (108 to end residues)/cyclin Y (2 to end residues) to IC50 for recombinant full length His-tagged human CDK9/CyclinT1.
Series [1] deals with Cyclin-dependent kinase 9 (Homo sapiens, UniProt P50750). Put plainly: Inhibition of CDK9 in human MV4-11 cells assessed as decrease in RNA polymerase 2 phosphorylation at Ser 2 residues in CTD domain after 2 hrs by immunoblotting analysis. In kind it is cell-based. A general note: A western blot detects proteins with antibodies after separation by electrophoresis.
Chain of Cyclin-dependent kinase 9 (P50750 whole entry, the tested form may be a part): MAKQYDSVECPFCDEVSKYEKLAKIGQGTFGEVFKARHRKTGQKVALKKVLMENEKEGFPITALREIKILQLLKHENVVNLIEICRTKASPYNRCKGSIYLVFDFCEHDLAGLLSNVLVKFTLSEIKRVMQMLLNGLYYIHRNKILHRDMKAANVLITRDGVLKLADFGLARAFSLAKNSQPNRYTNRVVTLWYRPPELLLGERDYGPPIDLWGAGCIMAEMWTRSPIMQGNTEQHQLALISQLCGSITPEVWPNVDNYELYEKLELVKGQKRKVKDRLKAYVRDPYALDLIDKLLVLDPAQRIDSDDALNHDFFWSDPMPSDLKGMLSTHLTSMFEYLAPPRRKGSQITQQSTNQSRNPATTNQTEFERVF
A short description of series [2]: Tmax in mouse at 3 mg/kg, iv by LC-MS/MS analysis. In kind it is ADME, organism-based. As to conditions: in vivo.
A short description of series [3]: Tmax in beagle dog at 2 mg/kg, iv by LC-MS/MS analysis. In kind it is ADME, organism-based, Canis lupus familiaris. Conditions: in vivo.
Series [4] is described as follows: Cmax in mouse at 3 mg/kg, iv by LC-MS/MS analysis. It is filed as ADME, organism-based. Set-up: dose 3 mg/kg, route intravenous. As to conditions: in vivo.
Series [5] is described as follows: AUC (0 to infinity) in mouse at 10 mg/kg, po by LC-MS/MS analysis. In kind it is ADME, organism-based. Details: dose 10 mg/kg, route oral, time infinity. Conditions: in vivo. The essentials: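 Non-compartmental PK. Male SD rats 190-210 g, mice and beagle dogs acclimatized one week, fasted 12 h with water, split into iv and po groups (mice 48, rats 6, dogs 6). iv 3/3/2 mg/kg (mice/rats/dogs); po 10/20/10 mg/kg; vehicle DMSO in 5% glucose water. Blood at 2 or 5 to 720 min; plasma protein-precipitated with methanol, caffeine internal standard, LC-MS/MS.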

For series [6], the target named is BMP-2-inducible protein kinase (Homo sapiens) (UniProt Q9NSY1). Description: Binding affinity to wild-type human partial length BIKE (S34 to N329 residues) expressed in bacterial expression system assessed as remaining unbound target protein level at 1000 nM by Kinomescan method relative to control. The essentials:
(§1)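 Profiled in a KINOMEscan binding panel with the inhibitor at a single concentration of 1 μM. Binding to each kinase was read out as percent of control, relative to a DMSO control. Strong binders were defined as those with a percent control value below 1.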

Series [7] has as its target Calcium/calmodulin-dependent protein kinase kinase 2 (Homo sapiens) (UniProt Q96RR4). Description: Binding affinity to wild-type human partial length CAMKK2 (D65 to V471 residues) expressed in bacterial expression system assessed as remaining unbound target protein level at 1000 nM by Kinomescan method relative to control. The essentials: as §1
In series [8] the target is Cyclin-dependent kinase 11A (Homo sapiens) (UniProt Q9UQ88). Description: Binding affinity to wild-type human partial length CDC2L2 (D391 to K730 residues) expressed in bacterial expression system assessed as remaining unbound target protein level at 1000 nM by Kinomescan method relative to control. The essentials:
as §1

The target in series [9] is CDK4/Cyclin D3 (Homo sapiens) (UniProt P11802+P30281). Description: Binding affinity to wild-type human full length CDK4/cyclinD3 (M1 to E303 residues) expressed in mammalian expression system assessed as remaining unbound target protein level at 1000 nM by Kinomescan method relative to control. The essentials:
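KINOMEscan competitive binding profile at 1 μM inhibitor. Remaining target binding reported as percent of DMSO control.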

The target in series [10] is Tyrosine-protein kinase Fgr (Homo sapiens) (UniProt P09769). Description: Binding affinity to wild-type human partial length FGR (L233 to T529 residues) expressed in bacterial expression system assessed as remaining unbound target protein level at 1000 nM by Kinomescan method relative to control.
The test system of series [11] is eIF-2-alpha kinase GCN2 (Homo sapiens), Q9P2K8 [S808G]. Description: Binding affinity to wild-type human partial length GCN2 kinase domain 2 (R585 to T1018 residues) S808G mutant expressed in bacterial expression system assessed as remaining unbound target protein level at 1000 nM by Kinomescan method relative to control.
The target in series [12] is Homeodomain-interacting protein kinase 2 (Homo sapiens) (UniProt Q9H2X6). Put plainly: Binding affinity to wild-type human partial length HIPK2 (M153 to S564 residues) expressed in mammalian expression system assessed as remaining unbound target protein level at 1000 nM by Kinomescan method relative to control. The essentials: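 KINOMEscan binding panel of 468 kinases/mutants. Inhibitor was tested at a single concentration of 1 μM. Binding is reported as percent of control, defined relative to a DMSO control.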

For series [13], the system named is Mast/stem cell growth factor receptor Kit (Homo sapiens), P10721 [V559D,V654A]. Description: Binding affinity to human partial length KIT V559D/V654A double mutant (Y545 to D952 residues) expressed in bacterial expression system assessed as remaining unbound target protein level at 1000 nM by Kinomescan method relative to control. The essentials: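 KINOMEscan competition-binding profiling across the panel of 468 kinases and mutants, with inhibitor tested at 1 μM. Binding is expressed as percent of control, with DMSO as the reference control.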

For series [14], the target named is Serine/threonine-protein kinase NIM1 (Homo sapiens) (UniProt Q8IY84). Put plainly: Binding affinity to wild-type human partial length NIM1 (Q44 to N355 residues) expressed in mammalian expression system assessed as remaining unbound target protein level at 1000 nM by Kinomescan method relative to control.
Series [15] concerns the target Serine/threonine-protein kinase N2 (Homo sapiens) (UniProt Q16513). Put plainly: Binding affinity to wild-type human partial length PKN2 (E634 to C984 residues) expressed in bacterial expression system assessed as remaining unbound target protein level at 1000 nM by Kinomescan method relative to control.
Series [16] addresses Serine/threonine-protein kinase PLK1 (Homo sapiens) (UniProt P53350). Description: Binding affinity to wild-type human partial length PLK1 (A33 to F325 residues) expressed in mammalian expression system assessed as remaining unbound target protein level at 1000 nM by Kinomescan method relative to control.
Series [17] concerns the target Protein-tyrosine kinase 2-beta (Homo sapiens) (UniProt Q14289). Description: Binding affinity to wild-type human full length PYK2 (M1 to E967 residues) expressed in bacterial expression system assessed as remaining unbound target protein level at 1000 nM by Kinomescan method relative to control. The essentials:
as §1

For series [18], the target named is RAF proto-oncogene serine/threonine-protein kinase (Homo sapiens) (UniProt P04049). Put plainly: Binding affinity to wild-type human partial length RAF1 (I330 to T640 residues) expressed in bacterial expression system assessed as remaining unbound target protein level at 1000 nM by Kinomescan method relative to control.
Chain of RAF proto-oncogene serine/threonine-protein kinase (Homo sapiens) (P04049 whole entry, the tested form may be a part): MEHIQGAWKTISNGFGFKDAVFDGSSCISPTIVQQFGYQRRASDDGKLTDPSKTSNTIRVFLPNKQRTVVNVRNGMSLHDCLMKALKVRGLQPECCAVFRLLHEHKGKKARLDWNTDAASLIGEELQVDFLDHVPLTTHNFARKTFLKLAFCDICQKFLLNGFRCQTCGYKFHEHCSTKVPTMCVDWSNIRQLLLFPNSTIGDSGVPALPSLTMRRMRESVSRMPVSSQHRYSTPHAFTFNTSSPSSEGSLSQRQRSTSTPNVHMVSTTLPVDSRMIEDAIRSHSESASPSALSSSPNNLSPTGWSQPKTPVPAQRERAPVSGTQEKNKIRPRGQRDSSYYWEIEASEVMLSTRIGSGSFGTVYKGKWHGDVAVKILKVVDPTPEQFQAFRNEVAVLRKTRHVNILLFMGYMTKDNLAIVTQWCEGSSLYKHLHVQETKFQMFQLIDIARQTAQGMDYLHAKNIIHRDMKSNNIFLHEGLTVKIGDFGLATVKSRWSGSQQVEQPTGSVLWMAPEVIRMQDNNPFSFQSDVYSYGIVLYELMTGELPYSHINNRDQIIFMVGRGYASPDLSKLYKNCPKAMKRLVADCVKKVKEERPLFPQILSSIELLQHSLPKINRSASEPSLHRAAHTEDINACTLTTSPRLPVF
Series [19] concerns the target Ribosomal protein S6 kinase alpha-5 (Homo sapiens) (UniProt O75582). Put plainly: Binding affinity to wild-type human partial length C-terminal RPS6KA5 kinase domain 2 (V390 to T718 residues) expressed in bacterial expression system assessed as remaining unbound target protein level at 1000 nM by Kinomescan method relative to control. The essentials:
as §1

Series [20] concerns the target Ribosomal protein S6 kinase alpha-3 (Homo sapiens) (UniProt P51812). Description: Binding affinity to wild-type human partial length N-terminal RSK2 kinase domain 1 (M1 to D394 residues) expressed in mammalian expression system assessed as remaining unbound target protein level at 1000 nM by Kinomescan method relative to control.
The target of series [21] is Cyclin-dependent kinase 5/CDK5 activator 1 (Homo sapiens, UniProt Q00535). Put plainly: Inhibition of recombinant full length His/GST-tagged human CDK5/p25 expressed in baculovirus expression system.

Each structure is given as a SMILES string.

Chain of BMP-2-inducible protein kinase (Homo sapiens) (Q9NSY1 whole entry, looked up, the tested form may be a part): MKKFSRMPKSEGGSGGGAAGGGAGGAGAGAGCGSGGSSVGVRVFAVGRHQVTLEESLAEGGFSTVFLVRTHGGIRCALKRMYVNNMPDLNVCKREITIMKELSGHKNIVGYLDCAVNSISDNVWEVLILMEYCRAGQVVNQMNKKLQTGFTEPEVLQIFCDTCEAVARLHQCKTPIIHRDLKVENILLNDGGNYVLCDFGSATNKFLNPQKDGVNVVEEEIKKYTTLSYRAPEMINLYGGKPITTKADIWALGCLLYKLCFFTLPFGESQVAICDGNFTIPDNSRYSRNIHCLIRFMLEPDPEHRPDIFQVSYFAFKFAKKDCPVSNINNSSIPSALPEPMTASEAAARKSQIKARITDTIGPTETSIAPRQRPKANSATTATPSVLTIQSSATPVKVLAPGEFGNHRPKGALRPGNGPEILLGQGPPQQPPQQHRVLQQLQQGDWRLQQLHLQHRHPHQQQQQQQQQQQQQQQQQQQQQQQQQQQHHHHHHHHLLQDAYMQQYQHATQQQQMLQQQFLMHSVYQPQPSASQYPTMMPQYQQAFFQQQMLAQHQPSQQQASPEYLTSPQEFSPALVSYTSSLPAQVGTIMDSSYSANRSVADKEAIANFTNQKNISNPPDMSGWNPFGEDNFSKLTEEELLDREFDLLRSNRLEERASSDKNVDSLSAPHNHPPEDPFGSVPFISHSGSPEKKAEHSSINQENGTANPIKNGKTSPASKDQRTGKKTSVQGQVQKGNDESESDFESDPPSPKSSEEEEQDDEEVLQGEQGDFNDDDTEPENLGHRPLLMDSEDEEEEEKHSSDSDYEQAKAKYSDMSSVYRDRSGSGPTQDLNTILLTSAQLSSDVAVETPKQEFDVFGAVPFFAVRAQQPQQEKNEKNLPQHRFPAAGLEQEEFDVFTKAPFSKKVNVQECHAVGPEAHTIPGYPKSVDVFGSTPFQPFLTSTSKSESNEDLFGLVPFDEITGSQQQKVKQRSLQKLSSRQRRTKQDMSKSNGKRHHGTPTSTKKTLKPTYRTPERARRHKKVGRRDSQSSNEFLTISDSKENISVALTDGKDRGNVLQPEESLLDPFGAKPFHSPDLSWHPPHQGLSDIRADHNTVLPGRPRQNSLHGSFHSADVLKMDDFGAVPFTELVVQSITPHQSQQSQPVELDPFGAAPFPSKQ
Chain of Ribosomal protein S6 kinase alpha-5 (Homo sapiens) (O75582 whole entry, looked up, the tested form may be a part): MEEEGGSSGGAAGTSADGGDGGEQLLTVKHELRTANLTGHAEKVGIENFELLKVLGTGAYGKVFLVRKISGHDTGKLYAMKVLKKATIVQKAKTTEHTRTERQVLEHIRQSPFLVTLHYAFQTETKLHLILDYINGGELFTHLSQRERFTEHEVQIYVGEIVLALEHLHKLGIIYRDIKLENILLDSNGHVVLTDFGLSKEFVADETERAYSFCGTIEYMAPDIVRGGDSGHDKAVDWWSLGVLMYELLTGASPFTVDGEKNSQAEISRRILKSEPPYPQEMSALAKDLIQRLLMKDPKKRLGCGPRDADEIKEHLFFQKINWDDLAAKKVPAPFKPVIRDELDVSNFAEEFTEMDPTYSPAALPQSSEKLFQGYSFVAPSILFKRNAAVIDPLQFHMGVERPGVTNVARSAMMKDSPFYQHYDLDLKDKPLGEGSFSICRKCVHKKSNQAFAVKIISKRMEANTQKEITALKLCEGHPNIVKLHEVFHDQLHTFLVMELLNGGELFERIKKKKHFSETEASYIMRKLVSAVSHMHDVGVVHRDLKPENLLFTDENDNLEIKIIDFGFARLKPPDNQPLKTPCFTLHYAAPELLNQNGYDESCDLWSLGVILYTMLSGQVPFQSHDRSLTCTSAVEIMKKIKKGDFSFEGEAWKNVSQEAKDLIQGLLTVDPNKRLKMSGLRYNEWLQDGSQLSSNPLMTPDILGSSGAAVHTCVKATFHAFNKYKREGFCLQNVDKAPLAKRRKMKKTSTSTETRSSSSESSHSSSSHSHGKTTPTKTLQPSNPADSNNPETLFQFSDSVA
Chain of Serine/threonine-protein kinase N2 (Homo sapiens) (Q16513 whole entry, looked up, the tested form may be a part): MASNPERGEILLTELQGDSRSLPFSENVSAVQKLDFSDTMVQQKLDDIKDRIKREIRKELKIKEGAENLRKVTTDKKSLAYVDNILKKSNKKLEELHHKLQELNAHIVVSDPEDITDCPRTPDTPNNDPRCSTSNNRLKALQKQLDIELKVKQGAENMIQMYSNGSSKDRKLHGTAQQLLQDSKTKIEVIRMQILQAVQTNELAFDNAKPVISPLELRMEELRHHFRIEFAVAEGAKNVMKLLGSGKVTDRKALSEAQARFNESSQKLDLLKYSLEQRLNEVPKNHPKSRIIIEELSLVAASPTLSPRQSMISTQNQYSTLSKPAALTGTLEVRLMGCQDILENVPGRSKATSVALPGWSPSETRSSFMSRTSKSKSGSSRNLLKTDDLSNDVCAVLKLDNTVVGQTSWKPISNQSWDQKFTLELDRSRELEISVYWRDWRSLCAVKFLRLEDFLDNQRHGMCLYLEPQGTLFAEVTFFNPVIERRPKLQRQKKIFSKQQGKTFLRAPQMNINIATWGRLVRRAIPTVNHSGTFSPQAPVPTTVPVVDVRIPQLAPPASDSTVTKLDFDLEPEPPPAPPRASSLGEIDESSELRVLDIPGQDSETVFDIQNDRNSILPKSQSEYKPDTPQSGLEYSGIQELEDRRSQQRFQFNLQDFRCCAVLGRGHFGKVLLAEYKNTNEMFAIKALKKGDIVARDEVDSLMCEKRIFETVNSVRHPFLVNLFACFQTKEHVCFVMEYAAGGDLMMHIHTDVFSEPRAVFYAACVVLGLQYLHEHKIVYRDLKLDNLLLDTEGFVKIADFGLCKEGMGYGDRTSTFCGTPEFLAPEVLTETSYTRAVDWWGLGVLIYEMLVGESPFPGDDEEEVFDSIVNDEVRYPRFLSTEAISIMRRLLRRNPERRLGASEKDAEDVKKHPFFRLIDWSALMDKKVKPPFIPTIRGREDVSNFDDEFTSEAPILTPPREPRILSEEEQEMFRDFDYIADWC
Chain of Cyclin-dependent kinase 11A (Homo sapiens) (Q9UQ88 whole entry, the tested form may be a part): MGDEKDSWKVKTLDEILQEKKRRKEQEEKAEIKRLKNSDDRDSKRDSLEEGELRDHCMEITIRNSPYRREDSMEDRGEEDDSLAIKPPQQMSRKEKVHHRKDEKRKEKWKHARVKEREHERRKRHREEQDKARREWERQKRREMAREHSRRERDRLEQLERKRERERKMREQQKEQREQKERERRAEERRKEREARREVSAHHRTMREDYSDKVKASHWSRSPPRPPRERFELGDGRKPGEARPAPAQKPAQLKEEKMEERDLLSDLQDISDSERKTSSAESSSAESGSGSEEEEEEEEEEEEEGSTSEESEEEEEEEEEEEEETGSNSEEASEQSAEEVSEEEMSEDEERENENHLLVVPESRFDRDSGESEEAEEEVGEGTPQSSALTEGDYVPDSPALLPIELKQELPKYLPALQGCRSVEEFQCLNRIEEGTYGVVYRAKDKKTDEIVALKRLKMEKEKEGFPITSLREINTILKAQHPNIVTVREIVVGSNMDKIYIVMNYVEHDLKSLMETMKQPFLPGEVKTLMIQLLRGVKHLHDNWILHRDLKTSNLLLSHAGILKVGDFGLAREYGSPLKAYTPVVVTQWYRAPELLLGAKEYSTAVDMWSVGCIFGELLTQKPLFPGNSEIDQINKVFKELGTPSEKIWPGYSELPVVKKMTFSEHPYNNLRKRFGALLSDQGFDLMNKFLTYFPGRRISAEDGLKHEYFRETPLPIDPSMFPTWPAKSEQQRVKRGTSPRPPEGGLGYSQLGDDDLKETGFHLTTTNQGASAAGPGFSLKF

What is called EC50 is the concentration needed to bring the measured effect to its halfway point. The Tmax is the time at which the peak concentration occurs. One may read the Cmax as the maximum level reached in the sampled fluid or tissue. Usually AUC(0-inf) stands for the area under the concentration-time curve extrapolated to infinity. Read a low AUC(0-inf) as less exposure. As usually defined, the IC50 is the concentration that gives 50% inhibition. Take `COCCN[C@H]1CC[C@H](Nc2cc(-c3csc(NCC4(C#N)CCOCC4)n3)c(Cl)cn2)CC1`: the Ratio IC50 in the series listed under Homo sapiens came out at 300. The EC50 in [1] is less than 0.1 µM. Besides, the inhibition result in series [1] is “Dose-dependent effect”. Moreover, the time of peak concentration (Tmax) in series [2] was determined as 4.98 min; in [3], 1.2 min. The same compound came in with a peak concentration (Cmax) in [4] of 573 ng/mL. For the same compound, the AUC(0-inf) in [5] was 612 ng·h/mL. Moreover, the Activity in series [6] amounted to 100%; in series [7], 100%; in series [8] it was 90%; in series [9], 72%; in series [10], 90%; in series [11], 78%. In addition, the Activity came out at 74% in [12]; 100% in [13]; 96% in [14]; 100% in series [15]; 75% in series [16]; 90% in series [17]. Also, the values for the Activity in [18], in series [19] and in series [20] were 100%, 76% and 100%, respectively. Besides, in series [21], the half-maximal inhibitory concentration (IC50) turned out to be 4.64 µM.

These data come from ChEMBL document CHEMBL4261600 (Eur J Med Chem, 2018).
